# Hits are enriched below; roughly 2.8% of the tested compounds scored in any of these assays.
# DENV2 CPE = DENV2-induced cell death inhibition. AID 651640. CPE inhibition, % at 9.99 µM. hit rate 1.7% among 350,000. DENV2-infected cells, cytopathic effect rescue, plate reader; in the data active means CPE inhibition above about 20%, passing the limit was not always enough; inconclusive means no clear call, values can overlap the other calls; tested in BHK-21 cells;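 further: 0% = median of neutral control wells and 100% = median of positive control wells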
# SIRT5 block = blocks human SIRT5 desuccinylation of peptide. Q9NXA8. Purified SirT5, succinyl-peptide AMC, trypsin-coupled fluorescence. inhibition, % at 15 µM. hit rate 1.1% among 330,000. AID 652115; in the data active means inhibition above about 15%; inconclusive means no clear call, values can overlap the other calls
# Target sequence (Q9NXA8 whole entry, looked up): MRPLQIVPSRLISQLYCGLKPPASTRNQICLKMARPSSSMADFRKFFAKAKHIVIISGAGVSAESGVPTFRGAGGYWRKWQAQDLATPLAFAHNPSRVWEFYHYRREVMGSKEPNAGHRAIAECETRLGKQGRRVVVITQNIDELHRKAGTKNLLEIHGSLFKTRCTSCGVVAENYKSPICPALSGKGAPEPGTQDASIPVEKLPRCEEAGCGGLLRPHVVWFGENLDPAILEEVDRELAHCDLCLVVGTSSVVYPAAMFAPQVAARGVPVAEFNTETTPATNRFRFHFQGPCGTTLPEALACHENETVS
# E-selectin induc = induces E-selectin expression in human endothelial cells; HUVEC E-selectin immunofluorescence imaging; normalized: neutral wells 0, TNF-alpha wells 100; hit rate 0.37% among 260,000; P16581; AID 686992; activation, % at 7.58 µM;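 active means mean E-selectin-positive cell signal at least 10% of the positive control, reached in at least 60% of replicates, without over 20% cell loss; inconclusive means no rule given, readout overlaps actives, possibly toxicity-flagged; inactive means the rest, including those meeting only one limit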
#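 System: HUVEC / Compound: single concentration / Signal: immunofluorescence imaging / Read-out: percent E-selectin-positive cells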
# * marks the source's active call; other numbers are inactive results; ? = inconclusive; nt = no result shown; ! = not confirmed by another sample.
SMILES,DENV2 CPE,SIRT5 block,E-selectin induc
C[C@]12c3[nH]c4cc(-c5ccco5)ccc4c3CCN1C(=O)[C@@H](CC(=O)NCCc1ccccn1)C[C@@H]2C(=O)N1CCOCC1,50*,-10,nt
COc1ccc(NC(=O)N(C)C[C@H]2Oc3c(NS(=O)(=O)c4ccc(OC)cc4)cccc3C(=O)N([C@H](C)CO)C[C@@H]2C)cc1,28*!,3,0
COc1ccc(O)c(/C=N/NC(=O)CCC(=O)Nc2ccc(C)cc2)c1,1,-4,0
N#Cc1ccc(C(=O)OCC(=O)N2CCN(C(=O)c3ccco3)CC2)cc1,1,23*,1
C[C@@H]1CN([C@@H](C)CO)S(=O)(=O)c2ccc(C3=CCCC3)cc2O[C@H]1CN(C)C(=O)Cc1ccncc1,0,1,0
CC(C)(C)OC(=O)N(CCc1ccccc1)Cc1ccccc1OCc1cccc(NC(=O)C2CC2)c1,-2,-1,-1
COc1ccc(NC(=O)Nc2ccc3c(c2)C(=O)N([C@@H](C)CO)C[C@H](C)[C@H](CN(C)Cc2ccncc2)OCCCC[C@@H](C)O3)cc1,-8,2,0
O=C1c2ccccc2CN1CCSC(=S)N1CCOCC1,21*,-1,nt
O=C(c1ccc(F)cc1)N1CC(=O)N2[C@H](CO)[C@H](c3ccc(C#CCC4CCCC4)cc3)[C@H]2C1,-5,0,0
C[C@@H]1CN([C@@H](C)CO)C(=O)CCCn2cc(nn2)CO[C@@H]1CN(C)C(=O)Nc1cccc(F)c1,nt,nt,1
C[C@H]1CN([C@@H](C)CO)C(=O)c2c(c3ccccc3n2C)-c2ccccc2CO[C@H]1CN(C)S(=O)(=O)c1ccc(F)cc1,-11,21*,0
CC(=O)NC[C@@H]1[C@@H](c2ccc(-c3cccc(F)c3)cc2)[C@H](CO)N1C(C)=O,16,-1,-1
C[C@H](CO)N1C[C@H](C)[C@@H](CN(C)Cc2ccc(F)cc2)Oc2ncc(C#CCN(C)C)cc2C1=O,21*,-2,-1
CC=Cc1ccc2n(c1=O)C[C@@H]1[C@@H](CO)[C@H](C(=O)N3CCOCC3)[C@H]2N1CC1CC1 (mixture of isomers),5,-4,0
Cc1cccc(NC(=O)NCCN2CCCCC2)c1,-3,2,nt
C[C@@H]1CN([C@@H](C)CO)C(=O)c2cc(NC(=O)Nc3ccc(F)cc3)ccc2O[C@@H]1CN(C)C,5,-4,-1
CN(C)CCCNC(=O)C[C@H]1CC[C@H]2[C@@H](COc3ccc(NC(=O)c4ccccc4F)cc3C(=O)N2C)O1,-11,0,0
COc1ccc(CC(N)c2csc(NC(=O)c3ccc(OC)cc3)n2)cc1 (stereo unspecified),37*,-1,0
C[C@H]1CN([C@@H](C)CO)C(=O)c2cc(NC(=O)CCCCCC(=O)Nc3ccccc3N)ccc2O[C@H]1CN(C)Cc1ccc(Oc2ccccc2)cc1,-7,17*,0
COCC(=O)N1CCC2CC1c1cc(Cl)ccc12 (stereo unspecified),15,22*,0
CSc1cccc(NC(=O)CC2Oc3ccccc3NC2=O)c1 (stereo unspecified),37*,-4,nt
C/C(=N\Nc1ccc(Cl)c(C(=O)O)c1)c1ccc[nH]1,2,24*,0
CCCC(=O)Nc1ccc2c(c1)C(=O)N(C)[C@H]1CC[C@@H](CC(=O)O)O[C@@H]1CO2,-4,3,0
CN1c2ccc(C#Cc3cccnc3)cc2[C@@H]2[C@@H](CCN2C(=O)C2CC2)[C@H]1CO,5,-3,0
CC(C)NC(=O)Nc1ccc2c(c1)C(=O)N([C@@H](C)CO)C[C@H](C)[C@@H](CN(C)Cc1ccc(C(F)(F)F)cc1)OCCCC[C@@H](C)O2,11,-2,nt
SMILES,DENV2 CPE,SIRT5 block,E-selectin induc
O=C(C1CCOCC1)N1C[C@H]2[C@@H](c3ccccc31)[C@H](CO)N2Cc1ccccc1,19,6,-1
COc1ccc(CNC(=O)C[C@@H]2C=C[C@@H](NC(=O)c3ccc4c(c3)OCO4)[C@H](CO)O2)cc1,44*,-1,0
COc1ccc(S(=O)(=O)N[C@H]2C=C[C@H](CC(=O)NCCc3ccncc3)O[C@@H]2CO)cc1,-3,2,0
C[C@@H]1CN([C@H](C)CO)C(=O)Cc2cc(NC(=O)Nc3ccc(F)cc3)ccc2O[C@H]1CN(C)S(=O)(=O)c1ccc(Cl)cc1,21*,4,?
COc1cccc(NC(=O)N2C[C@H](O)COC[C@H]3O[C@H](CC(=O)NCCCN4CCOCC4)CC[C@@H]32)c1,1,-1,0
O=C(OCC(=O)N1CCCC1)c1cc(Br)ccc1Cl,nt,18*,0
CCCNC(=O)N1CC2(CCN(C(=O)CN(C)C)CC2)c2c(n(C)c3cc(OC)ccc23)[C@H]1CO,3,1,1
COc1ccc(NC(=O)Nc2ccc3c(c2)C(=O)N([C@@H](C)CO)C[C@@H](C)[C@@H](CN(C)S(C)(=O)=O)OCCCC[C@@H](C)O3)cc1,-3,5,0
C[C@H](CO)N1C[C@H](C)[C@H](CN(C)Cc2ccc(C(=O)O)cc2)Oc2ccc(NS(=O)(=O)c3ccc(F)cc3)cc2CC1=O,3,2,1
O=C(c1cccc(F)c1)N1CC[C@H]2[C@H](CO)Nc3ccc(-c4ccccc4)cc3[C@H]21,-4,-3,1
COc1ccc(NC(=O)COc2cccc3c2CCNC3=O)cc1,-4,0,3
CO[C@@H]1CN(C)C(=O)c2ccc(NS(C)(=O)=O)cc2OC[C@@H](C)N(C(=O)C2CC2)C[C@@H]1C,nt,0,0
Cc1ccc(/C(N)=N/OC(=O)Cc2cccc3ccccc23)cc1,3,7,0
C[C@@H]1CN([C@@H](C)CO)S(=O)(=O)c2ccc(Br)cc2O[C@@H]1CN(C)Cc1ccncc1,-1,1,0
C[C@@H]1CN([C@H](C)CO)C(=O)Cc2cc(NS(C)(=O)=O)ccc2O[C@@H]1CN(C)S(=O)(=O)c1cn(C)cn1,-3,nt,?
C/C=C/c1ccc([C@H]2[C@@H](CO)N(Cc3cncnc3)C23CN(C(=O)CC)C3)cc1,0,1,0
COc1ccccc1NC(=O)N1CC(=O)N2[C@H](CO)[C@@H](c3ccc(C#Cc4ccc(F)cc4)cc3)[C@@H]2C1,14,10,-1
CC1CCCCN1Cc1c(O)ccc2c(=O)c(-c3ccc(Br)cc3)coc12 (stereo unspecified),-4,-10,40*
O=C(C[C@@H]1C=C[C@@H](NC(=O)c2ccc3c(c2)OCO3)[C@@H](CO)O1)NCc1ccc(Cl)cc1,-3,4,-1
CCOc1ccc(C(=O)N2CCN(S(=O)(=O)c3cccs3)CC2)c(OCC)c1,-3,7,33*
C[C@H](CO)N1C[C@H](C)[C@@H](CN(C)S(=O)(=O)c2cn(C)cn2)Oc2ccc(NC(=O)CCN3CCOCC3)cc2C1=O,-3,14,nt
COc1cccc(-c2ccc([C@H]3[C@H]4CN(S(=O)(=O)c5cn(C)cn5)CCCCN4[C@H]3CO)cc2)c1,-2,1,0
COc1ccc(S(=O)(=O)N(C)C[C@H]2OCCCC[C@H](C)Oc3ccc(NS(=O)(=O)c4ccccc4)cc3C(=O)N([C@@H](C)CO)C[C@@H]2C)cc1,3,11,nt
C[C@@H]1CCCCO[C@H](CN(C)C(=O)Nc2ccc(C(F)(F)F)cc2)[C@@H](C)CN([C@@H](C)CO)C(=O)c2cc(NS(=O)(=O)c3ccccc3)ccc2O1,-6,0,1
O=C(C[C@H]1C=C[C@H](NC(=O)Nc2cc(F)ccc2F)[C@H](CO)O1)NCc1ccccn1,?,0,0
CC(C)(O)C#Cc1ccc([C@@H]2[C@H](CO)N3CCCCN(S(C)(=O)=O)C[C@@H]23)cc1,37*,1,0
C[C@@H]1CN([C@H](C)CO)C(=O)c2cccc(NC(=O)Nc3ccc(F)cc3)c2O[C@H]1CN(C)Cc1ccncc1,?,nt,40*
CC(C)c1ccc(NC2CCCN(C(=O)CC3CCCC3)C2)cc1 (stereo unspecified),5,34*,2
O=C(Nc1ccccc1)C1CC(=O)N(Cc2ccccc2)C1 (stereo unspecified),0,-2,nt
CCOc1ccc(C(=O)Nc2cccc(C(=O)O)c2)cc1Cl,11,-1,nt
